Screening data from PubChem BioAssay.
AHR activator: activators of human aryl hydrocarbon receptor | 2.5% of 320,000 active | AHR-responsive luciferase reporter cells, luminescence | P35869 | AID 2796 | activation, % at 5 µM; in the data active = activation above about 47%;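 also: 0% = vehicle wells and 100% = reference agonist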
TAG inh: triacylglycerol accumulation inhibition. H9c2 cells, Nile Red lipid (TAG) fluorescence; cells loaded with 200 µM oleic acid. inhibition, % at 12.5 µM. 0.66% of 230,000 active. AID 651582;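 active = pattern-corrected inhibition of lipid staining of at least 50% with the nuclear-stain viability signal not falling by more than 50%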;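 also: 0% = DMSO wells and 100% = triacsin C control wells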
TbMetRS inhib: Trypanosoma brucei MetRS inhibition. purified T. brucei MetRS, ATP depletion, Kinase-Glo luminescence. inhibition, % at 11.9 µM. 0.4% of 360,000 active. AID 624268;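 active = inhibition above a per-plate cutoff of the control wells' mean inhibition plus 3 SD, cut at about 5.5% in these data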;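 also: 0% = DMSO wells median and 100% = median of wells with control inhibitor compound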
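Measured by: Kinase-Glo luciferase luminescence reporting remaining unconsumed ATP. Material: purified T. brucei MetRS enzyme. Doses: 11.9 µM compound single dose, 0.9% DMSO. Medium: HEPES buffer containing pyrophosphatase, BSA, spermine, DTT. Times: 15 min preincubation, 2 h reaction, all 25 °C. Reagent: methionine, ATP and bulk E. coli tRNA.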
Efflux pump mplx: blocks antifungal efflux pumps in multiplex yeast assay; S. cerevisiae Candida pump triplex, Nile Red efflux; inhibition, % at 10 µM; 0.44% of 330,000 active;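 active = plate passing quality check with inhibition over a set limit, or well fluorescence over plate mean plus 4 SD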;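 also: Nile Red retained in pooled yeast measured as flow cytometry median fluorescence; 0% = buffer negative control and 100% = Enniatin B positive control; higher means more Nile Red kept so more efflux inhibition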
SMARCA2 activ: SMARCA2 function activation, primary screen; activation, % at 9.1 µM; MG213 cells, MMTV-luciferase reporter, dexamethasone, overnight; 1% of 370,000 active; in the data active = activation above about 7.8%;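 also: 0% = vehicle wells and 100% = reference activator wells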
Active calls of the source: *; · = not tested or not shown. An excerpt weighted towards active compounds, which were near 4.1% of everything screened.

SMILES	AHR activator	TAG inh	TbMetRS inhib	Efflux pump mplx	SMARCA2 activ
COC(=O)[C@]12C[C@H](CC(=O)NCc3ccc(OC)c(OC)c3)C(=O)N(CCc3ccc(OC)c(OC)c3)C1=C[C@H](C(C)C)O[C@@H]2C1CC1	·	·	·	·	-2
Cc1cc(OCCCCCn2ccnc2)cc(C)c1Cl	55*	-10	0	0	-4
COCCn1c(-c2ccc(Br)cc2)csc1=Nc1cccnc1	11	-20	-1	0	-5
O=c1c2cc3cc(Cl)ccc3nc2ncn1Cc1ccc(Oc2ccccc2)cc1	·	·	·	·	-4
O=C(Nc1ccccc1O)c1cccc(S(=O)(=O)Nc2ccccc2O)c1	1	9	6.3*	0	0
CCCCS(=O)(=O)N1CCCc2nc(-c3ccc(OC)cc3)ccc21	·	·	·	·	-7
N#Cc1ccc(/C=C2\CC3(OC(=O)c4cccc(F)c4)CCCN2C3)cc1 (centres undefined)	·	·	·	·	-2
CCn1c(SCC(=O)N2CCC(C)CC2)nc2c([nH]c3ccccc32)c1=O	·	1	0	·	-8
COC(=O)c1cc(-c2ccc(Oc3ccccc3)cc2)c(=O)n2c1CCC2	·	·	·	·	0
CC(=O)c1cccc(Nc2ncnc3ccc(Br)cc23)c1	74*	·	0	0	0
O=C(Nc1ccc(OC(F)(F)F)cc1)c1cnc2n(c1=O)CCS2	67*	-13	0	0	-3
CC(C)(C)CN1C(N)=NC[C@H]1Cc1ccc(O)cc1	4	9	0	1	0
O=[N+]([O-])c1cc(S(=O)(=O)NCc2ccco2)ccc1NN=Cc1ccccn1	·	·	·	·	-1
O=C(/C=C1\NCC2c3ccccc3CCN2C1=O)c1ccccc1 (centres undefined)	62*	11	-1	0	2
O=C(COCc1ccccc1)NC1CCCCN(Cc2cccc(Cl)c2)C1=O (centres undefined)	·	·	·	·	-2
Cc1c(/C=C2\NC(=O)NC2=O)c2ccccc2n1C	75*	7	0	0	-2
CCOC(=O)C1(C)NC(c2cc(OC)c(OC)c(OC)c2)C2C(=O)N(CC)C(=O)C21 (centres undefined)	71*	10	0	0	-3
COc1ccccc1N1C(=O)N(C(C)=O)C2C1Nc1ccccc1N2C (centres undefined)	60*	·	-1	0	-1
COc1cccc(-c2nnc(NC(=O)c3cccs3)s2)c1	64*	·	0	0	-2
CSc1ccc(C2c3[nH]c4ccccc4c3CCN2C(=O)c2cc(C)n(C)n2)cc1 (centres undefined)	49*	·	·	0	·
CC1(C)CCc2cc(-c3ccnc(=S)[nH]3)ccc2O1	-8	-10	0	0	7
Cc1ccc(C(=O)C2CCN(CC(=O)N3CCOCC3)CC2)cc1	·	·	·	·	-1
C=CCC[C@H](Cc1ccc(F)cc1)C(=O)OC[C@@H](Cc1c[nH]c2ccccc12)NC(=O)[C@H](CC=C)CC(=O)N(CCO)Cc1ccccc1	2	57*	0	1	-4
O=C(N/N=C\c1ccc(Sc2ccccn2)o1)c1cccc(Br)c1	61*	-159	-1	0	-2
O=C1c2ccccc2NC(c2ccc(-c3cccc(F)c3)o2)N1O (centres undefined)	47*	8	0	0	6
SMILES	AHR activator	TAG inh	TbMetRS inhib	Efflux pump mplx	SMARCA2 activ
CCCCOc1ncnc2c1[nH]c1ccccc12	50*	·	0	0	0
Cc1nc2ccc(S(=O)(=O)Nc3cc(-c4nc5cccnc5s4)ccc3C)cc2s1	53*	-7	0	0	1
COc1cccc(-c2cc(C(=O)Nc3cccnc3)c3ccccc3n2)c1	19	10	0	0	-3
CN(C(=O)c1cccc(NC(=O)Cc2ccc(NC(=O)C3CCCN(C(=O)c4ccccc4)C3)cc2)c1)C1CC1 (centres undefined)	·	·	·	·	-6
CCOc1ccccc1NC(=O)c1cnccn1	3	-6	0	0	4
O=C(Cc1ccc([N+](=O)[O-])cc1)Nc1ccc2c(c1)OCO2	15	-5	0	0	-3
COC(=O)c1cc(=O)nc2sccn12	1	-8	-1	0	-2
Cc1cc2c(C)ccc(C)c2nc1SCC(=O)c1cccs1	58*	-237	-1	0	-4
O=C1C(=O)c2c(C(=O)c3ccccc3)coc2-c2ccccc21	52*	·	0	0	-1
O=C(COC(=O)c1c(Cl)ccc(Cl)c1Cl)NCC1CCCO1 (centres undefined)	2	-6	0	0	-2
Cc1ccc2c(c1)[nH]c1c(=O)n(Cc3ccccn3)cnc12	49*	-28	-1	0	4
COc1cccc(-c2cc(CNC(=O)[C@H]3O[C@@H](n4cnc(C(N)=O)n4)[C@H](O)[C@@H]3O)no2)c1	·	·	·	·	-4
CCCCN(C=O)c1c(CC)nc2c(OCC(=O)c3ccc(F)cc3)cccn12	·	-27	0	·	7.9*
C[C@@H]1CN([C@@H](C)CO)C(=O)CCCn2cc(nn2)CO[C@H]1CN(C)C(=O)Nc1ccc(-c2cccs2)cc1	·	·	·	·	-6
COc1cc(/C=C(/C#N)c2nc3ccccc3[nH]2)ccc1OC(=O)c1ccco1	60*	·	1	0	2
CCn1c(-c2cc(-c3ccccc3)sc2N)n[nH]c1=S	73*	17	0	0	3
CCN(CC)C(=O)CC[C@@H]1CC[C@]2(CCCN(C(=O)C3CCCCC3)C2)O1	·	·	·	·	-5
COc1ccc(-c2cc3cc(OC)c(OC)cc3c(C)n2)cc1	82*	17	1	0	6
Cc1cc(C(=O)N/N=C/c2cc(Br)ccc2OC(=O)c2ccccc2Cl)n[nH]1	65*	41	0	0	-2
Nc1nc2ccccc2n1C(=O)c1cccs1	52*	-18	0	0	3
CCCCCc1c(C)nc(Nc2ccccc2)[nH]c1=O	-8	·	7.8*	0	-5
CC(=O)c1cccc(Nc2cc(C)nc3c(C)cc(C)cc23)c1	56*	·	0	0	-2
Cc1cc2cc3c(cc2nc1SCC(=O)Nc1nc(C)c(C)s1)OCO3	92*	8	0	0	1
Cc1ccccc1NC(=S)c1nc2ccccc2[nH]1	47*	·	0	1	0
O=C(N/N=C\C=C\c1ccc2c(c1)OCO2)c1cccnc1	68*	·	-2	0	5
SMILES	AHR activator	TAG inh	TbMetRS inhib	Efflux pump mplx	SMARCA2 activ
C=CCn1c(=N)n(CC(=O)c2ccc(Cl)cc2)c2ccccc21	79*	·	2	0	1
CCOC(=O)N1CCN(C(=O)C[C@H]2C(=O)N(Cc3ccc(OC)cc3)C3=CCCC[C@@]32C(=O)OCC)CC1	·	·	·	·	-2
Oc1[nH]c2ccccc2c1C=Nc1ccc2c(c1)OCO2	58*	·	0	0	4
O=C(c1cccc(F)c1)N(Cc1ccccn1)CC1CCCO1 (centres undefined)	·	·	·	·	-5
CN(C)c1ccc(-c2nc3ccccc3c(=O)[nH]2)cc1	37	32	-1	0	0
CCOc1[nH]n(-c2ccccc2)c(=O)c1C=NCc1cccnc1	59*	·	-1	0	3
CCn1cnc2scc(-c3ccccc3)c2c1=O	10	-7	0	0	2
COc1ccc(OC)c(CCNC(=O)CC2Oc3ccc(C)cc3NC2=O)c1 (centres undefined)	·	·	-2	·	0
